Active and inactive are the calls of the source. The rule behind the calls is not given here.
Tests used:
D(2) dopamine receptor = D(2) dopamine receptor (Homo sapiens, UniProt P14416); assay: Displacement of [3H]spiroperidol from human cloned dopamine D2L receptor expressed in rat C6 cells; type: cell-based
[1] = target: T1, 5-hydroxytryptamine receptor 1A (Homo sapiens, UniProt P08908); assay: Displacement of [3H]8-OH-DPAT from human cloned 5HT1A receptor expressed in HEK293 cells; type: cell-based
T1 sequence (P08908 whole entry): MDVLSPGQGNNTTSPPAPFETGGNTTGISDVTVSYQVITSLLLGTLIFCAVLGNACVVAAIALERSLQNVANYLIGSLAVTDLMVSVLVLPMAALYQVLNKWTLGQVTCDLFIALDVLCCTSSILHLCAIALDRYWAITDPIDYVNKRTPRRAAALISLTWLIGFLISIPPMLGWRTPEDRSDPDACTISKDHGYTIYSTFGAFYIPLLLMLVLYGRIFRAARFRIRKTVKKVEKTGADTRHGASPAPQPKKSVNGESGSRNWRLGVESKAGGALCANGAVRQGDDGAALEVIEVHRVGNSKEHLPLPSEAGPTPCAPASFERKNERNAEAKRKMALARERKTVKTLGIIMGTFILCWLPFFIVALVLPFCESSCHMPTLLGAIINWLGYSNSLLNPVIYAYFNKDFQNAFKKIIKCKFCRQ
In short: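 Membranes (40 µg) from HEK-293 cells stably expressing human 5-HT1A, with 1.0 nM [3H]-8-OH-DPAT and compound (0.1 nM-10 µM). Incubated 120 min at 37 °C in 50 mM Tris-HCl pH 7.4, 5 mM MgSO4, then filtered. Nonspecific binding with 10 µM 5-HT. Ki by nonlinear fit and Cheng-Prusoff; three experiments in triplicate.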

[2] = target: 5-hydroxytryptamine receptor 7 (Rattus norvegicus, UniProt P32305); assay: Displacement of [3H]LSD from rat cloned 5HT7 receptor expressed in HEK293 cells; type: cell-based
In short: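 Rat recombinant 5-HT7 membranes (30 µg) from HEK-293 cells, with 2.5 nM [3H]-LSD and 6-9 compound concentrations. Incubated 60 min at 37 °C in 50 mM Tris, 10 mM MgCl2, 0.5 mM EDTA, pH 7.4, then filtered. Nonspecific binding with 10 µM 5-CT. Ki via Cheng-Prusoff; three experiments in triplicate.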

Mus musculus [3] = assay: AUC in CD1 albino mouse brain at 10 mg/kg, ip; type: ADME, organism-based; parameters: dose 10 mg/kg, route intraperitoneal; details: in vivo
In short: (§1)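 Male CD1 albino mice (25-30 g), 10 mg/kg i.p., 3 mice per time point. Brains were removed, blotted, frozen, homogenized in water (1 g/10 mL) and extracted twice with hexane/isoamyl alcohol. Parent and 1-arylpiperazine metabolite were measured by RP-HPLC-UV at 230 nm. LLOQ about 0.1 µg/g; no residual-blood correction. Cmax read directly, AUC by linear trapezoidal rule, t1/2 by noncompartmental analysis.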

[4] = Elimination half life in CD1 albino mouse brain at 10 mg/kg, ip; type: ADME, organism-based; parameters: dose 10 mg/kg, route intraperitoneal; details: read-out: beta t1/2; in short: as §1
[5] = Cmax in CD1 albino mouse brain at 10 mg/kg, ip after 120 mins; type: ADME, organism-based; parameters: dose 10 mg/kg, route intraperitoneal; in short: as §1
[6] = Cmax in CD1 albino mouse brain at 10 mg/kg, ip after 60 mins; type: ADME, organism-based; parameters: dose 10 mg/kg, route intraperitoneal; in short: as §1
[7] = Cmax in CD1 albino mouse brain at 10 mg/kg, ip after 30 mins; type: ADME, organism-based; parameters: dose 10 mg/kg, route intraperitoneal
In short: (§2)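 Male CD1 mice (25-30 g) received 10 mg/kg ip, with 3 mice per time point. Heparinized trunk blood gave plasma; brain was homogenized in water (1 g/10 mL). Samples were extracted with hexane/isoamyl alcohol and assayed by RP-HPLC-UV at 230 nm with an internal standard. Quantification limits were 0.1 µg/mL plasma and 0.1 µg/g brain. Cmax and its time were read from the data.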

[8] = Cmax in CD1 albino mouse plasma at 10 mg/kg, ip after 15 mins
[9] = Plasma concentration in CD1 albino mouse at 10 mg/kg, ip after 1 hr; type: ADME, organism-based; parameters: dose 10 mg/kg, route intraperitoneal; in short: as §2
[10] = Selectivity for rat cloned 5HT7 over human cloned dopamine D2
[11] = target: T2, 5-hydroxytryptamine receptor 7 (Cavia porcellus, UniProt P50407); assay: Agonist activity at 5HT7 receptor assessed as relaxation of substance P-induced Dunkin-Hartley guinea pig ileum contraction; type: functional, tissue-based
In short: (§3)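 Male Dunkin-Hartley guinea pigs (300-350 g); 3 cm proximal ileum segments were held under 1.0 g tension in Krebs-Henseleit at 37 °C, gassed with 95% O2/5% CO2. The bath contained 1 µM atropine, ketanserin and pyrilamine. Compound (0.001-10 µM) or the 5-CT reference was added 5 min before 100 nM substance P, giving noncumulative curves. Read-out was % reduction of contraction height; EC50 by nonlinear fitting.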

[12] = Selectivity for rat cloned 5HT7 over human cloned 5HT1A
[13] = target: 5-hydroxytryptamine receptor 7 (Cavia porcellus) (UniProt P50407); assay: Agonist activity at 5HT7 receptor assessed as relaxation of substance P-induced Dunkin-Hartley guinea pig ileum contraction relative to 5-carboxamidotryptamine; type: functional, tissue-based; parameters: scale not given: the % may be the effect or the level left; in short: as §3
Mus musculus [14] = species: Mus musculus; assay: Ratio of plasma AUC to brain AUC in CD1 albino mouse; type: ADME, organism-based; details: in vivo
In short: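 Male CD1 mice (25-30 g) were dosed at 10 mg/kg ip, 3 per time point. Trunk blood plasma and brain homogenate were extracted with hexane/isoamyl alcohol and analysed by RP-HPLC-UV at 230 nm. Quantification limit was ~0.1 µg/mL or µg/g. AUC was calculated by the linear trapezoidal rule, noncompartmental, extrapolated to infinity where possible.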

[15] = Elimination half life in CD1 albino mouse plasma at 10 mg/kg, ip; details: read-out: beta t1/2
Mus musculus [16] = assay: Volume of distribution in CD1 albino mouse plasma at 10 mg/kg, ip; details: in vivo
[17] = Cmax in CD1 albino mouse plasma at 10 mg/kg, ip after 30 mins; type: ADME, organism-based; parameters: dose 10 mg/kg, route intraperitoneal; in short: as §2
[18] = target: T2, 5-hydroxytryptamine receptor 7; assay: Antagonist activity at 5HT7 receptor assessed as inhibition of 4-(2-Diphenyl)-N-(4-pyridinylmethyl)-1-piperazinehexanamide mediated relaxation of substance P-induced Dunkin-Hartley guinea pig ileum contraction; type: functional, tissue-based; details: read-out: pA2 (converted)
In short: (§4)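 Male Dunkin-Hartley guinea pigs (300-350 g); whole proximal ileal segments (~3 cm) held under 1.0 g tension in Krebs-Henseleit, 95% O2/5% CO2, 37 °C. Bath contained 1 µM atropine, ketanserin and pyrilamine. Contraction evoked by 100 nM substance P; agonist added 5 min before; selective 5-HT7 antagonist at 0.1-3 µM; isometric tension relaxation, noncumulative curves.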

[19] = target: T2, 5-hydroxytryptamine receptor 7; assay: Antagonist activity at 5HT7 receptor assessed as inhibition of 2-[6-[4-(2-Diphenyl)-1-piperazinyl]-1-oxohexyl]-1,2,3,4-tetrahydroisoquinoline mediated relaxation of substance P-induced Dunkin-Hartley guinea pig ileum contraction; type: functional, tissue-based; details: read-out: pA2 (converted); in short: as §4
[20] = target: T2, 5-hydroxytryptamine receptor 7; assay: Antagonist activity at 5HT7 receptor assessed as inhibition of N-(4-Cyanophenylmethyl)-4-(2-diphenyl)-1-piperazinehexanamide mediated relaxation of substance P-induced Dunkin-Hartley guinea pig ileum contraction; type: functional, tissue-based; details: read-out: pA2 (converted); in short: as §4
[21] = target: 5-hydroxytryptamine receptor 7 (Cavia porcellus) (UniProt P50407); assay: Agonist activity at 5HT7 receptor assessed as relaxation of substance P-induced Dunkin-Hartley guinea pig ileum contraction at 3 mM; type: functional, tissue-based
In short: (§5)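 Guinea pig ileum was contracted by 100 nM substance P in Krebs-Henseleit with atropine, ketanserin and pyrilamine (1 µM each). Agonist tests were repeated after 5-HT7 desensitization: 60 min equilibration with 3 µM 5-CT, bath changed every 15 min. Relaxation was scored at single test concentrations as % reduction in contraction height.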

[22] = target: 5-hydroxytryptamine receptor 7 (Cavia porcellus) (UniProt P50407); assay: Agonist activity at 5HT7 receptor assessed as relaxation of substance P-induced Dunkin-Hartley guinea pig ileum contraction at 2 mM; type: functional, tissue-based; in short: as §5
[23] = target: 5-hydroxytryptamine receptor 7 (Rattus norvegicus) (UniProt P32305); assay: Displacement of [3H]LSD from rat cloned 5HT7 receptor expressed in HEK293 cells at […]; type: cell-based
[24] = target: 5-hydroxytryptamine receptor 7 (Cavia porcellus) (UniProt P50407); assay: Agonist activity at 5HT7 receptor assessed as relaxation of substance P-induced Dunkin-Hartley guinea pig ileum contraction at 1 mM; type: functional, tissue-based; in short: as §5

Chain of 5-hydroxytryptamine receptor 7 (Cavia porcellus) (P50407 whole entry): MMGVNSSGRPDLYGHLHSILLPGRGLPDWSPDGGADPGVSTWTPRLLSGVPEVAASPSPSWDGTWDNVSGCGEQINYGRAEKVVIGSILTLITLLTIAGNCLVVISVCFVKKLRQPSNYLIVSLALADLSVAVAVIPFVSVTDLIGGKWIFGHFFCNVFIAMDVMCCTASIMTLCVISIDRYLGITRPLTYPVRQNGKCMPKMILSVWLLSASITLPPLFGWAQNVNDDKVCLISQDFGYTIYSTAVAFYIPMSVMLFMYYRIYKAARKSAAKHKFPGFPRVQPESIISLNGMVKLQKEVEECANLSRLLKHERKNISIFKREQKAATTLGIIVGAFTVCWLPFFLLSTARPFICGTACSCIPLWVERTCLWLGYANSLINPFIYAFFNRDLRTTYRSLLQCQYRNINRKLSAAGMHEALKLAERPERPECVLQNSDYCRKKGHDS
T2 sequence (P50407 whole entry): as above
Chain of D(2) dopamine receptor (P14416 whole entry): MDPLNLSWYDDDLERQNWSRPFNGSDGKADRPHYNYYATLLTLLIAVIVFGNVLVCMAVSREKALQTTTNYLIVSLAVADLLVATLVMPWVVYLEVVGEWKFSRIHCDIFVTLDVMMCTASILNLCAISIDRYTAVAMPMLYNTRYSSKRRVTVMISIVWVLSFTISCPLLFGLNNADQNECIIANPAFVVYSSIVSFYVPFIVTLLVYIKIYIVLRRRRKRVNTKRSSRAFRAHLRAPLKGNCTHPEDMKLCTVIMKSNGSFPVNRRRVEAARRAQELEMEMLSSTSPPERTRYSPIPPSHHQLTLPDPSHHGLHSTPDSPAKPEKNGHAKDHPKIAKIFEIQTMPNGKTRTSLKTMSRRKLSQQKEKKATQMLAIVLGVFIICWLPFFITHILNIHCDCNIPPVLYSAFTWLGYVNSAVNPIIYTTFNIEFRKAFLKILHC
Chain of 5-hydroxytryptamine receptor 7 (Rattus norvegicus, UniProt P32305) (P32305 whole entry): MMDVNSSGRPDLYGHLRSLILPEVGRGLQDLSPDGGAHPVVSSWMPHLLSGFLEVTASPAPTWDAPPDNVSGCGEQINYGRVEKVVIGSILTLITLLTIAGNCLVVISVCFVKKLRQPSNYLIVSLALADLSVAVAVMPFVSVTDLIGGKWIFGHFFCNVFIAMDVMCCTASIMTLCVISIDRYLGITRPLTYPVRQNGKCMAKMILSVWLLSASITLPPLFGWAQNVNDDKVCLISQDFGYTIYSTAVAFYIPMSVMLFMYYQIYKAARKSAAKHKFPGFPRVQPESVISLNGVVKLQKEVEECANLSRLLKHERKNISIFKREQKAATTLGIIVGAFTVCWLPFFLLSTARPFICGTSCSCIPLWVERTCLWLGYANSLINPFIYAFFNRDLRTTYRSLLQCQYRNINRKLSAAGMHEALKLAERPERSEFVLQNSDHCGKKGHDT
Chain of 5-hydroxytryptamine receptor 7 (Rattus norvegicus) (P32305 whole entry): as above

Row | Structure (SMILES) | Ki (D(2) dopamine receptor) [µM] | Ki [1] [µM] | Ki [2] [µM] | further results
1 | c1ccc(-c2ccccc2N2CCNCC2)cc1 |  |  |  | AUC (Mus musculus [3]): 94 µg/min/mL; half-life [4]: 1.45 h; Cmax [5]: 410 ng/g
2 | CSc1ccccc1N1CCNCC1 |  |  |  | AUC (Mus musculus [3]): 85 µg/min/mL; Cmax [6]: 500 ng/g; half-life [4]: 1 h
3 | COc1ccccc1N1CCN(CCCCCC(=O)NCc2ccc(C#N)cc2)CC1 | 0.311 | 0.043 | 0.296 | 
4 | COc1ccccc1N1CCN(CCCCCC(=O)NCc2ccncc2)CC1 | 0.501 | 0.019 | 0.389 | 
5 | CSc1ccccc1N1CCN(CCCCCC(=O)NC2CCCc3ccccc32)CC1 (stereo not given) |  |  |  | Cmax [7]: 580 ng/g; Cmax [8]: 310 ng/mL; half-life [4]: 0.333 h; concentration at 1 h [9]: < 100 ng/mL
6 | O=C(CCCCCN1CCN(c2ccccc2-c2ccccc2)CC1)N1CCc2ccccc2C1 | 0.362 | 0.095 | 0.00381 | Selectivity ratio [10]: 95; EC50 [11]: 0.49 µM; Selectivity ratio [12]: 25; Activity [13]: 89%
7 | CS(=O)(=O)Oc1ccc(CNC(=O)CCCCCN2CCN(c3ccccc3-c3ccccc3)CC2)cc1 | 0.723 | 0.106 | 0.0057 | 
8 | N#Cc1ccc(CNC(=O)CCCCCN2CCN(c3ccccc3-c3ccccc3)CC2)cc1 | 0.142 |  | 0.00058 | Ratio AUC (Mus musculus [14]): 0.7; Cmax [7]: 540 ng/g; EC50 [11]: 0.6 µM; half-life [15]: 1.08 h; Vd (Mus musculus [16]): 11 L/kg; half-life [4]: 1.15 h; Activity [13]: 82%; Cmax [17]: 760 ng/mL
9 | COc1ccccc1N1CCN(CCCCCC(=O)NCc2ccccc2)CC1 | 0.226 | 0.013 | 0.224 | 
10 | COc1ccccc1N1CCN(CCCCCC(=O)N2Cc3ccccc3C2)CC1 | 0.73 | 0.0032 | 0.179 | 
11 | CC1CCN(CC[C@H]2CCCN2S(=O)(=O)c2cccc(O)c2)CC1 |  |  |  | Kb [18]: 0.011 µM; Kb [19]: 0.0158 µM; Kb [20]: 0.0204 µM
12 | O=C(CCCCCN1CCN(c2ccccc2-c2ccccc2)CC1)NCc1ccncc1 | 0.185 | 0.07 | 0.00098 | Selectivity ratio [10]: 95; EC50 [11]: 0.31 µM; Selectivity ratio [12]: 25; Activity [13]: 87%
13 | NCCc1c[nH]c2ccc(C(N)=O)cc12 |  |  |  | Activity [13]: 100%
14 | O=C(CCCCCN1CCN(c2ccccc2-c2ccccc2)CC1)NCc1ccccc1 | 0.503 | 0.161 |  | Activity [21]: Active; Activity [22]: Active; EC50 [11]: 4.5 µM; Activity [23]: 62%; Activity [24]: inactive

The remaining compounds from weak to strong by Ki (D(2) dopamine receptor), led by results:

Row | Ki (D(2) dopamine receptor) [µM] | Ki [1] [µM] | Ki [2] [µM] | Structure (SMILES) | further results
15 | 0.096 | 0.00107 | 0.042 | CSc1ccccc1N1CCN(CCCCCC(=O)N2Cc3ccccc3C2)CC1 | 
16 | 0.093 | 0.124 | 0.0083 | O=C(CCCCCN1CCN(c2ccccc2-c2ccccc2)CC1)N1Cc2ccccc2C1 | 
17 | 0.091 | 0.029 | 0.071 | COc1ccccc1N1CCN(CCCCCC(=O)NCc2ccc(OS(C)(=O)=O)cc2)CC1 | 
18 | 0.065 | 0.022 | 0.054 | CC(C)c1ccccc1N1CCN(CCCCCC(=O)N2Cc3ccccc3C2)CC1 | 
19 | 0.064 | 0.0082 | 0.0348 | CSc1ccccc1N1CCN(CCCCCC(=O)NCc2ccncc2)CC1 | 
20 | 0.04 | 0.00204 | 0.0329 | CSc1ccccc1N1CCN(CCCCCC(=O)N2CCc3ccccc3C2)CC1 | 
21 | 0.033 | 0.012 | 0.022 | CSc1ccccc1N1CCN(CCCCCC(=O)NCc2ccccc2)CC1 | 
22 | 0.03 | 0.0103 | 0.148 | CSc1ccccc1N1CCN(CCCCCC(=O)NCc2ccc(OS(C)(=O)=O)cc2)CC1 | 
23 | 0.022 | 0.04 | 0.031 | COc1ccccc1N1CCN(CCCCCC(=O)N2CCc3ccccc3C2)CC1 | 
24 | 0.021 | 0.325 | 0.0051 | CC(C)c1ccccc1N1CCN(CCCCCC(=O)NCc2ccncc2)CC1 | 
25 | 0.02 | 0.053 | 0.0086 | CC(C)c1ccccc1N1CCN(CCCCCC(=O)NCc2ccc(C#N)cc2)CC1 | 
26 | 0.0092 | 0.139 | 0.215 | CC(C)c1ccccc1N1CCN(CCCCCC(=O)NCc2ccccc2)CC1 | 
27 | 0.0078 | 0.057 | 0.076 | CC(C)c1ccccc1N1CCN(CCCCCC(=O)NCc2ccc(OS(C)(=O)=O)cc2)CC1 | 
28 | 0.0053 | 0.094 | 0.009 | CSc1ccccc1N1CCN(CCCCCC(=O)NCc2ccc(C#N)cc2)CC1 | 
29 | 0.0013 | 0.0037 | 0.006 | CC(C)c1ccccc1N1CCN(CCCCCC(=O)N2CCc3ccccc3C2)CC1 | 
